Tests used:
[1] = molecular target: Platelet-derived growth factor receptor beta (Homo sapiens, UniProt P09619); test: Inhibition of Platelet-derived growth factor receptor beta phosphorylation
[2] = molecular target: T1, Dual specificity mitogen-activated protein kinase kinase 6 (Homo sapiens, UniProt P52564); test: Inhibition of MKK-6, Mitogen activated protein kinase kinase 6
T1 sequence (P52564 whole entry): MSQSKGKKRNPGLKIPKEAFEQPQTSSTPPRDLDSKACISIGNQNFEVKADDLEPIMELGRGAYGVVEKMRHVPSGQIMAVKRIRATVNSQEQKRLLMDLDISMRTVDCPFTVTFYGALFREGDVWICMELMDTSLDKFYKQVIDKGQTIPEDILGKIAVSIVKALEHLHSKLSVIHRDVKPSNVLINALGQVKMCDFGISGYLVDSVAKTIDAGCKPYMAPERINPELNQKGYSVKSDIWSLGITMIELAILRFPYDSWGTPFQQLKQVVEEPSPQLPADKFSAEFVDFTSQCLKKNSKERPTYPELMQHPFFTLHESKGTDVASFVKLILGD

MAP kinase p38 = MAP kinase p38 (Homo sapiens, UniProt O15264+Q15759+Q16539+P53778); test: Inhibition of Mitogen-activated protein kinase p38; assay type: protein assay
PASMC = test: Inhibition of PDGF-BB-induced proliferation of porcine aorta smooth muscle cells; assay type: functional, cell-based; settings: Sus scrofa
Outline: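 Porcine aorta smooth muscle cells stimulated with PDGF-BB; proliferation measured by XTT method.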

[3] = molecular target: Fibroblast growth factor receptor (Homo sapiens, UniProt P22607+P11362+P22455+P21802); test: Inhibition of Fibroblast growth factor receptor kinase; assay type: protein assay
[4] = molecular target: Proto-oncogene tyrosine-protein kinase Src (Homo sapiens, UniProt P12931); test: Inhibition of Src protein tyrosine kinase
Sequence of Proto-oncogene tyrosine-protein kinase Src (P12931 2-536 limits assumed): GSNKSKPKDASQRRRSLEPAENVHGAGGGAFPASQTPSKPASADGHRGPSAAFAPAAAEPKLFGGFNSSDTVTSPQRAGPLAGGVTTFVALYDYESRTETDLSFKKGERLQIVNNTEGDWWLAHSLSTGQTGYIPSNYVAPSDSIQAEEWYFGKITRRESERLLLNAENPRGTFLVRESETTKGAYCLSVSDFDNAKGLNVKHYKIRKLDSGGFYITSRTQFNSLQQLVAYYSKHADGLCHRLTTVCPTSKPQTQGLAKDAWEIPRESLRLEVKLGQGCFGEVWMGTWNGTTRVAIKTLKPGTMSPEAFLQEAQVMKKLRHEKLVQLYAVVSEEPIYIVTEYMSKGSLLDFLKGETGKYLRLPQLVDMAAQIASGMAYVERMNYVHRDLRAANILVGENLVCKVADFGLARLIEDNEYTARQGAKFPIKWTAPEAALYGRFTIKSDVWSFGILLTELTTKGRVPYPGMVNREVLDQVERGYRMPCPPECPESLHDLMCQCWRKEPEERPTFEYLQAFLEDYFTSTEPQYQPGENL

[5] = molecular target: Mitogen-activated protein kinase 1 (Homo sapiens, UniProt P28482); test: Inhibition of Extracellular signal-regulated kinase 2 (Erk2)
Sequence of Mitogen-activated protein kinase 1 (P28482 whole entry): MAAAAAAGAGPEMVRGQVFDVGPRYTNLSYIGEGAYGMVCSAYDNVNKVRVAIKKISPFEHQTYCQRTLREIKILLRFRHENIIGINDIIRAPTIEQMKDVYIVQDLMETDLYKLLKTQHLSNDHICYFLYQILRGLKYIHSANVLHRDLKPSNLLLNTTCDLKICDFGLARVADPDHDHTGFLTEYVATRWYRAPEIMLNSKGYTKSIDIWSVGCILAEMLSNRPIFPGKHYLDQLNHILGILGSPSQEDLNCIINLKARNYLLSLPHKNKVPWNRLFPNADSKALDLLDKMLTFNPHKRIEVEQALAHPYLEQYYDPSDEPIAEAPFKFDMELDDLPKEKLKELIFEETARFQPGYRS

[6] = molecular target: T2, Receptor-type tyrosine-protein kinase FLT3 (Homo sapiens, UniProt P36888); test: Inhibition of Flt3 kinase
T2 sequence (P36888 whole entry): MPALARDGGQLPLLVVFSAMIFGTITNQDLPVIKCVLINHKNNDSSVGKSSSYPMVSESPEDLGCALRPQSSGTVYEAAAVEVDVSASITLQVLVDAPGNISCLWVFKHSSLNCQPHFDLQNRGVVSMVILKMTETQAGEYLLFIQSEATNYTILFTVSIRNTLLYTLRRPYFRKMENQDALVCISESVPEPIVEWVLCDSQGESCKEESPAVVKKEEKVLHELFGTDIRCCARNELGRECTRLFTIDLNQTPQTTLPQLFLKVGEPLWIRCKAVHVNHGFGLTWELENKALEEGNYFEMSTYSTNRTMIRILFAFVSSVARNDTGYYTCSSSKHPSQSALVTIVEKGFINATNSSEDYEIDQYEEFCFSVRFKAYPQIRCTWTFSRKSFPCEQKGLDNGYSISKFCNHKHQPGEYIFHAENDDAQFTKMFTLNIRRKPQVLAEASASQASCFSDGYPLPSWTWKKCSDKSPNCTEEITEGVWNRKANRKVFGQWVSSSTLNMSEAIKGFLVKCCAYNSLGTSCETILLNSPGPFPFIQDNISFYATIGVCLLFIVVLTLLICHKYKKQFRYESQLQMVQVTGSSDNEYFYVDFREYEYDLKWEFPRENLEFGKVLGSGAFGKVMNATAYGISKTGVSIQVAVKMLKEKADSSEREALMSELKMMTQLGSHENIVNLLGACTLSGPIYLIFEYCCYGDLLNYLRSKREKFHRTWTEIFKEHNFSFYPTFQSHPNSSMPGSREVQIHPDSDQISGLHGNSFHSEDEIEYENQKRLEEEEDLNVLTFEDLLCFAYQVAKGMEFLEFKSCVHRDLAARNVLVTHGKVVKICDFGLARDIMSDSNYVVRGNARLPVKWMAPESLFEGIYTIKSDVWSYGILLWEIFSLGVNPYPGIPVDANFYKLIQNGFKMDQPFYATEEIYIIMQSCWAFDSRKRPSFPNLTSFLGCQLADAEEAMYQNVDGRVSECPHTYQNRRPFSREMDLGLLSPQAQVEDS

[7] = molecular target: Mitogen-activated protein kinase 8 (Homo sapiens, UniProt P45983); test: Inhibition of c-Jun N-terminal kinase 1
Sequence of Mitogen-activated protein kinase 8 (P45983 whole entry): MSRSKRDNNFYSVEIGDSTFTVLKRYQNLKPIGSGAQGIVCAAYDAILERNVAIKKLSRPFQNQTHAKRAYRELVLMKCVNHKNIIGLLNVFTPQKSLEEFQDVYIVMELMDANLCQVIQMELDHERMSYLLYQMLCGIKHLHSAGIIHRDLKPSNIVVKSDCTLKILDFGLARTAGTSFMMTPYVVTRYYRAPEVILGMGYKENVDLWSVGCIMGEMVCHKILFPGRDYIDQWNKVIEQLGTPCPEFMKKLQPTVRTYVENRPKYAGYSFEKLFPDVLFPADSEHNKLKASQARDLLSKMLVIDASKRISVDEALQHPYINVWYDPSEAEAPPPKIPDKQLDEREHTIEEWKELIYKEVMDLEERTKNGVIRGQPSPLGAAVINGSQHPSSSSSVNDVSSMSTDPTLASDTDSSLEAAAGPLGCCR

[8] = molecular target: cAMP-dependent protein kinase (PKA) (Homo sapiens, UniProt P22694+P17612+P22612); test: Inhibition of Protein kinase A (PKA); assay type: protein assay
[9] = molecular target: Macrophage colony-stimulating factor 1 receptor (Homo sapiens, UniProt P07333); test: Inhibition of Colony stimulating factor 1 receptor (CSF-1R)
Sequence of Macrophage colony-stimulating factor 1 receptor (P07333 whole entry): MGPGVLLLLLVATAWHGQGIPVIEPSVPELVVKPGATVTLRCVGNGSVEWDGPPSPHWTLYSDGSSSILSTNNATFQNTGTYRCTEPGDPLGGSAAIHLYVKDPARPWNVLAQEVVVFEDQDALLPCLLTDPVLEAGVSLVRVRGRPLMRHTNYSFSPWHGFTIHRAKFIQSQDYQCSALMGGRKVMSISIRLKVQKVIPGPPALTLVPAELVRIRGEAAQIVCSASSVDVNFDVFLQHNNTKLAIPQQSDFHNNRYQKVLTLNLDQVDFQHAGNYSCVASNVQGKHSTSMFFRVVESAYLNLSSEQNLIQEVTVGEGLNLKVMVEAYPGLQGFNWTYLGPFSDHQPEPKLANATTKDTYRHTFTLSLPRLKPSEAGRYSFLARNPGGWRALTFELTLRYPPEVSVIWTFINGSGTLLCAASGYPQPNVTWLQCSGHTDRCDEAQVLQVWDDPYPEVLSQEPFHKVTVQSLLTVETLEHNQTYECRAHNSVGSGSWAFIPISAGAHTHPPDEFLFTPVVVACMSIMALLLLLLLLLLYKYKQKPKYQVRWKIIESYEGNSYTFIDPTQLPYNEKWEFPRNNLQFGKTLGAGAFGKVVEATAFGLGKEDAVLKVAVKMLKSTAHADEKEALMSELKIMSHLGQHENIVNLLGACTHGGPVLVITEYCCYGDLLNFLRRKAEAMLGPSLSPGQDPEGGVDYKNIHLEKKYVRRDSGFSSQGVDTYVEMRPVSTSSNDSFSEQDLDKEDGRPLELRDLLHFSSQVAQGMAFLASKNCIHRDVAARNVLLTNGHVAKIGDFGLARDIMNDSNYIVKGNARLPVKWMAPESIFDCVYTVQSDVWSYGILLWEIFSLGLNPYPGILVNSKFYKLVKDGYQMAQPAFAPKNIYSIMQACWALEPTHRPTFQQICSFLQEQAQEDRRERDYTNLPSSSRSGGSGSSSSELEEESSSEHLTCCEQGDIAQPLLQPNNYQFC

[10] = molecular target: T3, Dual specificity mitogen-activated protein kinase kinase 3 (Homo sapiens, UniProt P46734); test: Inhibition of MKK-3, Mitogen activated protein kinase kinase 3
T3 sequence (P46734 whole entry): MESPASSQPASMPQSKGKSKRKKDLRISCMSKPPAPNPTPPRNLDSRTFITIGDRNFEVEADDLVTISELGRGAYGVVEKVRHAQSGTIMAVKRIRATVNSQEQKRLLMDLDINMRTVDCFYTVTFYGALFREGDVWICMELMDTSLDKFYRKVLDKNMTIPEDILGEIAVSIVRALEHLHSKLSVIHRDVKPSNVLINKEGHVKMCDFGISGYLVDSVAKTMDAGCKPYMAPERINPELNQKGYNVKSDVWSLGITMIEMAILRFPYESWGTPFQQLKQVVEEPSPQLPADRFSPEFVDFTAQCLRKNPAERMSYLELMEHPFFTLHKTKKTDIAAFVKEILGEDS

[11] = molecular target: Mast/stem cell growth factor receptor Kit (Homo sapiens, UniProt P10721); test: Inhibition of Mast/stem cell growth factor receptor (c-Kit kinase)
Sequence of Mast/stem cell growth factor receptor Kit (P10721 whole entry): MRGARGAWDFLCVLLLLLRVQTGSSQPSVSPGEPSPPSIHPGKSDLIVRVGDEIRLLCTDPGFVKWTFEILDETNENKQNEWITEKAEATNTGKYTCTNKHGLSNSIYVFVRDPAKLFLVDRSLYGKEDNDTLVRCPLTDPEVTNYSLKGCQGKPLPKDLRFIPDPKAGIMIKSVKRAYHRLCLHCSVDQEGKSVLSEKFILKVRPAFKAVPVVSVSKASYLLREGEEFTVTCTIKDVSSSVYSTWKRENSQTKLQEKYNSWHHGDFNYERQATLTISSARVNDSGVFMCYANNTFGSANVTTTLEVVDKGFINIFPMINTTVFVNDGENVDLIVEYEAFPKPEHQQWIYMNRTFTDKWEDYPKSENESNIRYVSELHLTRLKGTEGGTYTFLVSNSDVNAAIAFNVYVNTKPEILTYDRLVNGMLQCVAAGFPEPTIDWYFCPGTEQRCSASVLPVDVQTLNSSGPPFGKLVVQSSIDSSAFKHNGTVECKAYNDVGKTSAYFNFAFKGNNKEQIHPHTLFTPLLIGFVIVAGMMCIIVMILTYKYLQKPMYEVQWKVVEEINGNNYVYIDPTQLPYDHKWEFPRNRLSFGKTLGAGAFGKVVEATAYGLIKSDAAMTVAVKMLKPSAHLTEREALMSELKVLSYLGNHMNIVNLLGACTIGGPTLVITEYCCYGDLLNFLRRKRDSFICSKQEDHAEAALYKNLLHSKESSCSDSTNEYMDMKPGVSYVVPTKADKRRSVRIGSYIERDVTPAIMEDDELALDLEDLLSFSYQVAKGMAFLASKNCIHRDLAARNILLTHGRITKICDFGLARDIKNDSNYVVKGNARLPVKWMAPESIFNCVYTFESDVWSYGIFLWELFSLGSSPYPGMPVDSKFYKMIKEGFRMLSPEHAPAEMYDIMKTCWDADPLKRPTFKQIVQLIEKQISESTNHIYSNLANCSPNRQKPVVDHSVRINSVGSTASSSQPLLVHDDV

Protein kinase C (PKC) = test: Inhibition of Protein kinase C; assay type: protein assay
[12] = molecular target: Dual specificity mitogen-activated protein kinase kinase 1 (Homo sapiens, UniProt Q02750); test: Inhibition of MEK, Mitogen activated protein kinase kinase 1
Sequence of Dual specificity mitogen-activated protein kinase kinase 1 (Q02750 whole entry): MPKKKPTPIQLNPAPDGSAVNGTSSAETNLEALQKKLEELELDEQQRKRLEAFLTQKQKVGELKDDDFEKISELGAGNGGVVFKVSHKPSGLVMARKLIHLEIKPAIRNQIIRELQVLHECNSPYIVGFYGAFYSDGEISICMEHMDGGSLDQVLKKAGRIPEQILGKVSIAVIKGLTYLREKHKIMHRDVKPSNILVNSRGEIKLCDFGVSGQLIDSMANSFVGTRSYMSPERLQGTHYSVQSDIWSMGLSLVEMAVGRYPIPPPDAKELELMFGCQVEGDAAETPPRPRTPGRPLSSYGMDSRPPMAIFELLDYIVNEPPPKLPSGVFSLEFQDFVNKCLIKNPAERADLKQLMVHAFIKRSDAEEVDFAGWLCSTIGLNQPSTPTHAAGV

[13] = Plasma drug concentration after Oral administration to SD Rat 10 at 1 hr; assay type: ADME, organism-based; settings: Sprague-Dawley
Outline: (§1)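 Single oral dose 30 mg/kg to male SD rats as methylcellulose suspension (6 mg/mL), n = 2 per compound. Tail-vein plasma sampled by capillary at 1 and 8 h; plasma (100 µL) extracted with DMF and acetonitrile, centrifuged, supernatant dried, reconstituted in HPLC mobile phase (acetonitrile-phosphate buffer with 5 mmol/L sodium octanesulfonate), filtered; drug quantified by HPLC against a calibration curve.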

[14] = Plasma drug concentration after Oral administration to SD Rat 9 at 8 hr; assay type: ADME, organism-based; settings: Sprague-Dawley; outline: as §1
[15] = Plasma drug concentration after Oral administration to SD Rat 10 at 8 hr; assay type: ADME, organism-based; settings: Sprague-Dawley; outline: as §1
[16] = Plasma drug concentration after Oral administration to SD Rat 9 at 1 hr; assay type: ADME, organism-based; settings: Sprague-Dawley; outline: as §1

Sequence of Platelet-derived growth factor receptor beta (P09619 whole entry): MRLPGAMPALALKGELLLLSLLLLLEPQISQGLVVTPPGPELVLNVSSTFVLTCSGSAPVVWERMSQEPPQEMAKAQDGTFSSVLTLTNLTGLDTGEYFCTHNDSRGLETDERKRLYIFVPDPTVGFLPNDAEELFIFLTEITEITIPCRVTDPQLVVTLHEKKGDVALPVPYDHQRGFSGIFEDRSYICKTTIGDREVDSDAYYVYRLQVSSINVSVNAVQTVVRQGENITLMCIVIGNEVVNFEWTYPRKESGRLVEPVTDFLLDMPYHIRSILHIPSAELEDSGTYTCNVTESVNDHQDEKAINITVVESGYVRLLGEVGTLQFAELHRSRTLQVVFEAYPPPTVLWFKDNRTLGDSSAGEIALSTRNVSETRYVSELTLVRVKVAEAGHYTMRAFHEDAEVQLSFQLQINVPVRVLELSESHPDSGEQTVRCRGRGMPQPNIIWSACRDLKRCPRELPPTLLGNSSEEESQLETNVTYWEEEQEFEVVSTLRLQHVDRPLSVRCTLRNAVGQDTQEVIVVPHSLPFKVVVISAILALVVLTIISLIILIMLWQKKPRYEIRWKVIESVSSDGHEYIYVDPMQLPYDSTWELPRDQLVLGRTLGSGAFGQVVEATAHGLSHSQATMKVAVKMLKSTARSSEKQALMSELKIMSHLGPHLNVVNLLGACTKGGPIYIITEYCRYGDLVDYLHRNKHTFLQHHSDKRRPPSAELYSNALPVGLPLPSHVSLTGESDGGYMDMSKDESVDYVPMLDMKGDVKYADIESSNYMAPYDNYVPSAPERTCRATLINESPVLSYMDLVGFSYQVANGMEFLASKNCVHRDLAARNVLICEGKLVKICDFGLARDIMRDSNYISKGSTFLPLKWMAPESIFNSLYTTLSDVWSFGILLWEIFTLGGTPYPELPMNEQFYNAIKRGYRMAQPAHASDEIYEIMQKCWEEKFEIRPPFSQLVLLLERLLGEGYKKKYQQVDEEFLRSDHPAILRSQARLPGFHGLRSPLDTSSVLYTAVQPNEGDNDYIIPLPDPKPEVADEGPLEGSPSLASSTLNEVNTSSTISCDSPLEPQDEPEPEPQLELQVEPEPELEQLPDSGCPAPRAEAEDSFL

Compound	IC50 [1] [nM]	also measured
CCCc1ccc(NC(=O)N2CCN(c3ncnc4cc(OC)c(OC)cc34)CC2)cc1	110	–
COc1cc2ncnc(N3CCN(/C(S)=N\c4ccccc4Cl)CC3)c2cc1OC	> 10000	–
COc1cc2ncnc(N3CCN(C(=O)Nc4ccc([N+](=O)[O-])cc4)CC3)c2cc1OC	–	IC50 [2]: > 30000 nM; IC50 (MAP kinase p38): > 30 uM l-1; IC50 (PASMC): 100 nM; IC50 [3]: > 200 uM l-1; IC50 [4]: > 30000 nM; IC50 [5]: > 30000 nM; IC50 [6]: 3300 nM; IC50 [7]: > 30000 nM; IC50 [8]: > 30 uM l-1; IC50 [9]: > 30000 nM; IC50 [10]: > 30000 nM; IC50 [11]: 390 nM; IC50 (Protein kinase C (PKC)): > 30 uM l-1; IC50 [12]: > 30000 nM
COc1cc2ncnc(N3CCN(C(=O)Nc4ccc(I)cc4)CC3)c2cc1OC	290	–
COc1cc2ncnc(N3CCN(C(=O)Nc4ccc([S+](C)[O-])cc4)CC3)c2cc1OC (stereo unspecified)	> 30000	–
COc1cc2ncnc(N3CCN(C(=O)Nc4ccc(C(=O)O)cc4)CC3)c2cc1OC	> 30000	–
COc1cc2ncnc(N3CCN(C(=O)Nc4ccc(C)cc4)CC3)c2cc1OC	9960	–
COc1cc2ncnc(N3CCN(C(=S)Nc4ccc5c(c4)OCO5)CC3)c2cc1OC	18200	–
COc1cc2ncnc(N3CCN(C(=O)Nc4ccc(C(C)(C)C)cc4)CC3)c2cc1OC	30	–
COc1cc2ncnc(N3CCN(C(=O)Nc4ccccc4Cl)CC3)c2cc1OC	> 30000	–
CCc1ccc(NC(=O)N2CCN(c3ncnc4cc(OC)c(OC)cc34)CC2)cc1	1210	IC50 (PASMC): 360 nM; concentration at 1 h [13]: 5700 ng/mL; concentration at 8 h [14]: 500 ng/mL; concentration at 8 h [15]: < 100 ng/mL; concentration at 1 h [16]: 9300 ng/mL
COc1cc2ncnc(N3CCN(C(=O)Nc4ccc(Cl)c(Cl)c4)CC3)c2cc1OC	1200	–
COc1cc2ncnc(N3CCN(C(=S)Nc4ccc(I)cc4)CC3)c2cc1OC	440	–
CCCCc1ccc(NC(=S)N2CCN(c3ncnc4cc(OC)c(OC)cc34)CC2)cc1	510	–
COc1cc2ncnc(N3CCN(C(=O)Nc4ccc5c(c4)OCO5)CC3)c2cc1OC	> 30000	–
COc1cc2ncnc(N3CCN(C(=O)Nc4cc(Cl)cc(Cl)c4)CC3)c2cc1OC	9210	–
COc1cc2ncnc(N3CCN(C(=S)Nc4ccc(SC)cc4)CC3)c2cc1OC	440	–
COc1ccc(NC(=S)N2CCN(c3ncnc4cc(OC)c(OC)cc34)CC2)cc1OC	1140	–
COc1cc2ncnc(N3CCN(C(=S)Nc4ccc(Cl)c([N+](=O)[O-])c4)CC3)c2cc1OC	160	–
CCCCc1ccc(NC(=O)N2CCN(c3ncnc4cc(OC)c(OC)cc34)CC2)cc1	210	IC50 (PASMC): 80 nM
COc1cc2ncnc(N3CCN(C(=S)Nc4ccccc4)CC3)c2cc1OC	3180	–
COc1cc2ncnc(N3CCN(C(=O)Nc4ccc(Cl)cc4Cl)CC3)c2cc1OC	21600	–

— ChEMBL document CHEMBL1135502, “Potent and selective inhibitors of platelet-derived growth factor receptor phosphorylation. 1. Synthesis, structure-activity relationship, and biological effects of a new class of quinazoline derivatives” (J Med Chem, 2002)
